Two molecules from PMC4624265 (Nuclear medicine and biology, 2015) can be followed below.

The target of data set [1] is T1, PSMA (Homo sapiens, UniProt Q04609). Kind of data set: Reversibility assay. It is filed as biochemical.
For data set [2], the system named is mice bearing CWR22Rv1 tumor xenografts. The experiment in a line: Ex vivo biodistribution in CWR22Rv1 tumor-bearing mice. As to conditions: indicated by insignificant bone uptake. In a few lines:
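Male athymic NCr-nu/nu mice carried CWR22Rv1 xenografts (about 10^6 cells in 50/50 complete medium/matrigel, right shoulder), used 4–5 weeks after implantation. Under isoflurane, HPLC-purified radiotracer (35–40 μCi in saline) was given by tail vein. For blocking, 250 μg of the PSMA inhibitor in saline was given 1 h before tracer, 4 h group only. Mice were euthanized at 1 h or 4 h, n = 4. Blood was taken by cardiac puncture; organs were weighed and gamma-counted. %ID/g was calculated against standards; two-tailed t-test, p<0.05.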

Data set [3] addresses T1, PSMA. Kind of data set: PSMA inhibition assay. It counts as biochemical.

T1 sequence (Q04609 whole entry): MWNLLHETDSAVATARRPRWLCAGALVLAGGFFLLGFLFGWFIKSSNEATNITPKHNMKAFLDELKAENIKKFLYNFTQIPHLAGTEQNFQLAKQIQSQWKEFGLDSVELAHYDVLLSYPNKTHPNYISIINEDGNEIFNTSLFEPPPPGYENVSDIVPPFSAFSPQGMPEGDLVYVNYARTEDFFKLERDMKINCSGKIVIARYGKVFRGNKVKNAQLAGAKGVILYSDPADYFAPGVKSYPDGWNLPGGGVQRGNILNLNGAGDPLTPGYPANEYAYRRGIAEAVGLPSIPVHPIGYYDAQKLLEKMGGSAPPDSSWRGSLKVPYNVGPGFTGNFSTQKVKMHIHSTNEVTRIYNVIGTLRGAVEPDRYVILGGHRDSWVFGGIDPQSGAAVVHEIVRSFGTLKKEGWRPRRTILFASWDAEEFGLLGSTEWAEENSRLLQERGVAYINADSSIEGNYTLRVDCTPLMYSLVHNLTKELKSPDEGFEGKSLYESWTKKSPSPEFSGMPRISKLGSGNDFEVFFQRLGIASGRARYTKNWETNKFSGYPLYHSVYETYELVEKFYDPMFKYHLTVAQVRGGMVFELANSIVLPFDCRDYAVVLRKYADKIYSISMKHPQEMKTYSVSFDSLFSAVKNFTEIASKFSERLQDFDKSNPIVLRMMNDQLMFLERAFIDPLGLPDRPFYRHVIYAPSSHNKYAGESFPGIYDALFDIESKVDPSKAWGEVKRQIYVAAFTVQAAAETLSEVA

As for `O=C(O)CCC(NP(=O)(O)OCCC[C@@H](NC(=O)CC[C@H](NC(=O)CCCCCNC(=O)c1ccc(F)cc1)C(=O)O)C(=O)O)C(=O)O` (stereo partly drawn) [compound 5, 2-(((S)-((4R)-4-carboxy-4-(4-carboxy-4-(6-(4-fluorobenzamido)hexanamido)butanamido)butoxy)(hydroxy)phosphoryl)amino) pentanedioic acid], the “Mode of binding to PSMA” value on PSMA [1] is on record as “irreversible”. The Defluorination in vivo entry in data set [2] is on record as “no defluorination”.

Regarding `NCCCCCC(=O)N[C@@H](CCC(=O)N[C@H](CCCOP(=O)(O)NC(CCC(=O)O)C(=O)O)C(=O)O)C(=O)O` (stereo partly drawn) [compound 3, 2-(((S)-((4R)-4-(4-(6-aminohexanamido)-4-carboxybutanamido)-4-carboxybut-oxy) (hydroxy)phosphoryl)amino)pentanedioic acid], the “Mode of binding to PSMA” value at PSMA [1] is on record as “irreversible”. On PSMA [3], the IC50 is 19 nM.
